Laboratory results as given in ChEMBL document CHEMBL5705891, “Small-molecule kinase inhibitors provide insight into Mps1 cell cycle function” (Nat Chem Biol, 2010).
Calls of active or inactive are those of the source. The rule behind the calls is not given here.

What was measured:
[1] = system: U2OS; experiment: Reversal of nocodazole-induced mitotic arrest in human U2OS cells assessed as Ser10 phosphorylated Histone H3-positive 4c population at 5 uM incubated for 16 hrs by flow cytometry (reference value: 94 %); assay type: functional
[2] = system: HeLa S3; experiment: Reversal of nocodazole-induced mitotic arrest in human HeLa S3 cells expressing histone H2B-GFP assessed as DNA decondensation at 10 uM measured for 20 to 60 mins by immunofluorescence analysis; assay type: functional, cell-based; conditions: time 20-60 min
Summary of the method: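 HeLa S3 H2B-GFP cells were held in nocodazole (200 ng·ml⁻¹) with or without inhibitor. Mitotic exit was scored as DNA decondensation and nuclear envelope reassembly, imaged every 5 min (60X objective); 150 cells counted per population.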

[3] = target: Serine/threonine-protein kinase Chk2 (Homo sapiens) (UniProt O96017); experiment: Inhibition of CHEK2 (unknown origin) assessed as residual enzyme activity at 10 uM by Ambit kinase binding assay relative to control
Serine/threonine-protein kinase Chk2 (Homo sapiens), sequence (O96017 whole entry): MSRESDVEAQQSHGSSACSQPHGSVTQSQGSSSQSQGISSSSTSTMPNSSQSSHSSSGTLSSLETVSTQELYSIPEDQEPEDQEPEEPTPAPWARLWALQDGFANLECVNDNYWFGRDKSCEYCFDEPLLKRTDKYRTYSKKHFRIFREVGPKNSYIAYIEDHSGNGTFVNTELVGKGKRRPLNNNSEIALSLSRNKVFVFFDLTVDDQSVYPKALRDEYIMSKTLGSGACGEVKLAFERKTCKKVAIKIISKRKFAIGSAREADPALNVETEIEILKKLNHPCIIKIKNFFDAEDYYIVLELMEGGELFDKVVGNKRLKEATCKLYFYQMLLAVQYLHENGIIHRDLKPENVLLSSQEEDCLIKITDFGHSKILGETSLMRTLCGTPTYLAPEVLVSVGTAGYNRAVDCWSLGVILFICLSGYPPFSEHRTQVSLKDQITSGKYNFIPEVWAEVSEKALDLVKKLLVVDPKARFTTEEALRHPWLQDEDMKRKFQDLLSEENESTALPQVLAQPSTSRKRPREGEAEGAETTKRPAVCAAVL

[4] = target: Tyrosine-protein kinase Fer (Homo sapiens) (UniProt P16591); experiment: Inhibition of FER (unknown origin) assessed as residual enzyme activity at 10 uM by Ambit kinase binding assay relative to control
[5] = target: Proto-oncogene tyrosine-protein kinase ROS (Homo sapiens) (UniProt P08922); experiment: Inhibition of ROS1 (unknown origin) assessed as residual enzyme activity at 10 uM by Ambit kinase binding assay relative to control
[6] = system: U2OS; experiment: Reversal of paclitaxel-induced mitotic arrest in human U2OS cells assessed as accumulation of 4N phosphorylated Histone H3-negative cells incubated for 16 hrs by flow cytometry; assay type: functional, cell-based; conditions: dose 5-10 µM
[7] = system: U2OS; experiment: Reversal of paclitaxel-induced mitotic arrest in human U2OS cells assessed as Ser10 phosphorylated Histone H3-positive 4c population at 5 uM incubated for 16 hrs by flow cytometry (reference value: 25 %); assay type: functional
[8] = system: U2OS; experiment: Initiation of anaphase in human U2OS cells expressing histone H2B-GFP measured for 60 mins by fluorescence time-lapse microscopy; assay type: functional, cell-based; conditions: dose 5-10 µM
Summary of the method: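 U2OS H2B-GFP cells were given DMSO or inhibitor and imaged by fluorescence time-lapse at 37°C, 5% CO₂, one frame every 2 min. NEBD-to-anaphase time was scored for 100 cells per population and plotted as cumulative percentage initiating anaphase.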

[9] = system: UTRM10; experiment: Inhibition of hyperphosphorylation of LAP-tagged Mps1 M602Q mutant (unknown origin) expressed in UTRM10 cells (unknown origin) measured after 90 mins by immunoblot analysis; assay type: cell-based; conditions: Homo sapiens
[10] = system: HCT-116; experiment: Induction of aneuploidy in human HCT-116 cells at 10 uM incubated for 4 days by FACS analysis; assay type: functional, cell-based; conditions: time 4.0 day
Summary of the method: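 HCT116 cells were treated with 10 μM compound or DMSO vehicle for the indicated times up to 96 h, then DNA content was profiled by flow cytometry.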

[11] = system: HCT-116; experiment: Cytotoxicity against human HCT-116 cells assessed as loss of clonal survival at 5 to 10 uM incubated for 10 days by crystal violet staining based assay; assay type: functional, cell-based; conditions: dose 5-10 µM, time 10.0 day
Summary of the method: (§1)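 Colony outgrowth: cells plated at 200 cells per 60-mm dish, exposed to compound or DMSO vehicle and stained with crystal violet after 10 days. HCT116 grown in McCoy's 5A; A549 and HeLa in DMEM; hTERT-RPE1 in DMEM/F-12. All media had 10% FBS and penicillin/streptomycin, 37°C, 5% CO2. Quantified from 3 independent experiments, mean + SD, Student's t test.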

[12] = system: HCT-116; experiment: Antiproliferative activity against human HCT-116 cells with p53-/- assessed as loss of clonal survival upto 10 uM incubated for 10 days by crystal violet staining based assay; assay type: functional, cell-based; conditions: time 10.0 day; summary of the method: as §1
[13] = system: HCT-116; experiment: Induction of apoptosis in human HCT-116 cells assessed as increase in cleaved PARP level at 5 to 10 uM measured after 48 hrs by immunoblot analysis; assay type: functional, cell-based; conditions: dose 5-10 µM
[14] = system: HCT-116; experiment: Induction of apoptosis in human HCT-116 cells assessed as increase in cleaved PARP level at 5 to 10 uM measured for 24 to 48 hrs in presence of Z-VAD-FMK by immunoblot analysis; assay type: functional, cell-based; conditions: dose 5-10 µM, time 24-48 hrs
[15] = system: HCT-116; experiment: Antiproliferative activity against human HCT-116 cells with p53+/+ at 10 uM measured after 96 hrs in presence of Z-VAD-FMK by Syto60 staining based assay; assay type: functional, cell-based
[16] = target: T1, Leukocyte tyrosine kinase receptor (Homo sapiens, UniProt P29376); experiment: Binding affinity to LTK (unknown origin) assessed as dissociation constant by Ambit kinase binding assay
T1 sequence (P29376 whole entry): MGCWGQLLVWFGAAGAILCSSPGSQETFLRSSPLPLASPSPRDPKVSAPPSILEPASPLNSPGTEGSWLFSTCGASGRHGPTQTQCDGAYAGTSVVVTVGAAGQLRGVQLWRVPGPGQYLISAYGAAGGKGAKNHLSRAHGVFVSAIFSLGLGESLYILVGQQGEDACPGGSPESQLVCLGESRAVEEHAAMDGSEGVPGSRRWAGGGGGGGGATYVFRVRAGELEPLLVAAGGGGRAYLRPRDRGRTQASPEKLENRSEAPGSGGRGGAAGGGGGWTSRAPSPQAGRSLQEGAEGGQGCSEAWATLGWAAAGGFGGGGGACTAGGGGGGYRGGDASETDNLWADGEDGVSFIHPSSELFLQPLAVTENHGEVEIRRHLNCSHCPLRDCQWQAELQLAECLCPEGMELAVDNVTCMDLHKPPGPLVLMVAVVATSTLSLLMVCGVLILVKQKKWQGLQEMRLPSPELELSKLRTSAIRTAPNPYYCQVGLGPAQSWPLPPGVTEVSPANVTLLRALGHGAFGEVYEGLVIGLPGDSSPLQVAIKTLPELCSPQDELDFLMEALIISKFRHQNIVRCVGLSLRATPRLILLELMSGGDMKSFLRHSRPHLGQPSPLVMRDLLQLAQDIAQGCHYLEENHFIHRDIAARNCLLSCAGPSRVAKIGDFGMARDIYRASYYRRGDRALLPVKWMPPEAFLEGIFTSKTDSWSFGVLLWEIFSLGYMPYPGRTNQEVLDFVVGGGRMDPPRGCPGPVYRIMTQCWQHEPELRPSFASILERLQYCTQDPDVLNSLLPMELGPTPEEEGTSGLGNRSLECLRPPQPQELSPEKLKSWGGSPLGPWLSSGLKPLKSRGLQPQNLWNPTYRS

[17] = target: Protein-tyrosine kinase 2-beta (Homo sapiens, UniProt Q14289); experiment: Binding affinity to PYK2 (unknown origin) assessed as dissociation constant by Ambit kinase binding assay
Protein-tyrosine kinase 2-beta, sequence (Q14289 whole entry): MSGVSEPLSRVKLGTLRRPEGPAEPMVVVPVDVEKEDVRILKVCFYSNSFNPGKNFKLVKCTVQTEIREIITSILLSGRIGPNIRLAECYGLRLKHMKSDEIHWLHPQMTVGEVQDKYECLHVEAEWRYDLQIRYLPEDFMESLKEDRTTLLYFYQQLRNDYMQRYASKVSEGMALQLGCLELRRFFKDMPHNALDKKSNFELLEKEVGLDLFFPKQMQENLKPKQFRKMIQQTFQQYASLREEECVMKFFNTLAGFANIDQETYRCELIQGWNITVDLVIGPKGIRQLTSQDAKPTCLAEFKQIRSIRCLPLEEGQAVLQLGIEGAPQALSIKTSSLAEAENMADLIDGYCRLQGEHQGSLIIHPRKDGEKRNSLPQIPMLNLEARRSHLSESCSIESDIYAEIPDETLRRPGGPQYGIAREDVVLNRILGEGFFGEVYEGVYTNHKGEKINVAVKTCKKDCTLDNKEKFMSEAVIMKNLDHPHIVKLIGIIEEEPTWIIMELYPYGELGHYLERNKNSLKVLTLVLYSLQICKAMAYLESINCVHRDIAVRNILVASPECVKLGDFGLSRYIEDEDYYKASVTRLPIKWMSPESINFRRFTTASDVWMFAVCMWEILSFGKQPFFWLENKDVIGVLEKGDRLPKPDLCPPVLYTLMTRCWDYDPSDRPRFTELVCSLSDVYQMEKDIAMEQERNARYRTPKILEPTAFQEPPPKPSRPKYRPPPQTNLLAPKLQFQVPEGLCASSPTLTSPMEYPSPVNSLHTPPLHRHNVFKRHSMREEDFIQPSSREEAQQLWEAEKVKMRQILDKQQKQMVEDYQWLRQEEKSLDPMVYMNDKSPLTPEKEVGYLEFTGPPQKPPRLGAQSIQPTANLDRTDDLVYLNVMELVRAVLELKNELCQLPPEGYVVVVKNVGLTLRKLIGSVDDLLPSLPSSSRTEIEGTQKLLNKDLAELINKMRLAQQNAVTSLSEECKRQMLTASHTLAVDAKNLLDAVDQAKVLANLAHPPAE

[18] = target: AP2-associated protein kinase 1 (Homo sapiens) (UniProt Q2M2I8); experiment: Inhibition of AAK1 (unknown origin) assessed as residual enzyme activity at 10 uM by Ambit kinase binding assay relative to control
AP2-associated protein kinase 1 (Homo sapiens), sequence (Q2M2I8 whole entry, looked up): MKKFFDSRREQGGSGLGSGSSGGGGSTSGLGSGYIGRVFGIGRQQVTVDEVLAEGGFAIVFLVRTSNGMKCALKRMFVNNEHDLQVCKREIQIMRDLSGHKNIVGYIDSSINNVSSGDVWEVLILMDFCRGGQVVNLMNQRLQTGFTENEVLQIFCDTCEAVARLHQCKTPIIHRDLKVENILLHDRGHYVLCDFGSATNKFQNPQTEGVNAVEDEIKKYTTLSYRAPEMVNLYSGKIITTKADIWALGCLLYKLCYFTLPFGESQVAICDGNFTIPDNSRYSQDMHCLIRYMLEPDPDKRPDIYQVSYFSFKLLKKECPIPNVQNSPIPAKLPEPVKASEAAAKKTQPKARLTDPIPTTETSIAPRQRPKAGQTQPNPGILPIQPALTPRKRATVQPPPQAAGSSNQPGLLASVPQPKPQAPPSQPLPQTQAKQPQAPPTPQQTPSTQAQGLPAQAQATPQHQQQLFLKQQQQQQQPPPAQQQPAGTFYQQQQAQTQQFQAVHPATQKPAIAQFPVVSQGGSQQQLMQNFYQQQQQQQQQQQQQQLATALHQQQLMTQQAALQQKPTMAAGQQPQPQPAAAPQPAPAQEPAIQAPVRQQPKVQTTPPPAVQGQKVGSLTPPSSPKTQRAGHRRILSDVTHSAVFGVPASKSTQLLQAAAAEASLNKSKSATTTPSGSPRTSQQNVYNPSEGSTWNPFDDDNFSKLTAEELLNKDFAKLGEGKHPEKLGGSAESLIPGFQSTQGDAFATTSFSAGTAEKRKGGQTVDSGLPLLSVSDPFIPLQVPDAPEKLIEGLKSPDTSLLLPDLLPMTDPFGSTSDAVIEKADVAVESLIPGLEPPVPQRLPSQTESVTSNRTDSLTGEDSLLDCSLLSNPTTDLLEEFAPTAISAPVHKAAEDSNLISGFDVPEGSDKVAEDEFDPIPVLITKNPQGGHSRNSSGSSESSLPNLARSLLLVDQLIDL

[19] = target: BMP-2-inducible protein kinase (Homo sapiens) (UniProt Q9NSY1); experiment: Inhibition of BIKE (unknown origin) assessed as residual enzyme activity at 10 uM by Ambit kinase binding assay relative to control
[20] = target: Calcium/calmodulin-dependent protein kinase kinase 1 (Homo sapiens) (UniProt Q8N5S9); experiment: Inhibition of CAMKK1 (unknown origin) assessed as residual enzyme activity at 10 uM by Ambit kinase binding assay relative to control
[21] = target: Death-associated protein kinase 3 (Homo sapiens) (UniProt O43293); experiment: Inhibition of DAPK3 (unknown origin) assessed as residual enzyme activity at 10 uM by Ambit kinase binding assay relative to control
[22] = target: Inhibitor of nuclear factor kappa-B kinase subunit alpha (Homo sapiens) (UniProt O15111); experiment: Inhibition of IKK-alpha (unknown origin) assessed as residual enzyme activity at 10 uM by Ambit kinase binding assay relative to control
Inhibitor of nuclear factor kappa-B kinase subunit alpha (Homo sapiens), sequence (O15111 whole entry): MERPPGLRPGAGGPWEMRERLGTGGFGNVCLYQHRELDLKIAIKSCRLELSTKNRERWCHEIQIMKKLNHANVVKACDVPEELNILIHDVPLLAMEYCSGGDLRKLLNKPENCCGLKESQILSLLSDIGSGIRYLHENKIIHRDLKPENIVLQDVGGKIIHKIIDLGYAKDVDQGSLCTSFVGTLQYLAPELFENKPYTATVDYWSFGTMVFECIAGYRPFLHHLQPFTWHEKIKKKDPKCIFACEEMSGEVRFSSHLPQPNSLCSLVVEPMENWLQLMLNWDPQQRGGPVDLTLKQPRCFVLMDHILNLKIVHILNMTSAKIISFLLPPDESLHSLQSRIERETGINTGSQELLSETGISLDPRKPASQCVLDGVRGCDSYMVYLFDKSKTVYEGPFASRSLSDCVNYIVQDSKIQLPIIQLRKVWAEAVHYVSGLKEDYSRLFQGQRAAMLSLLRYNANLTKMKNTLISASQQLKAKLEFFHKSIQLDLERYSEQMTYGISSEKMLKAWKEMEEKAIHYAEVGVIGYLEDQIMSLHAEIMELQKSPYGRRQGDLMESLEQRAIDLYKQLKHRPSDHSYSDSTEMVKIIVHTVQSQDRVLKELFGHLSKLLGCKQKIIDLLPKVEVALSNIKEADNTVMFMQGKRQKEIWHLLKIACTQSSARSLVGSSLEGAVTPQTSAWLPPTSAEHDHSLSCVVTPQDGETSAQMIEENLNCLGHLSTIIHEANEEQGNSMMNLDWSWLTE

[23] = target: T1, Leukocyte tyrosine kinase receptor; experiment: Inhibition of LTK (unknown origin) assessed as residual enzyme activity at 10 uM by Ambit kinase binding assay relative to control
[24] = target: Serine/threonine-protein kinase 38-like (Homo sapiens) (UniProt Q9Y2H1); experiment: Inhibition of NDR2 (unknown origin) assessed as residual enzyme activity at 10 uM by Ambit kinase binding assay relative to control
[25] = target: Serine/threonine-protein kinase Nek1 (Homo sapiens) (UniProt Q96PY6); experiment: Inhibition of NEK1 (unknown origin) assessed as residual enzyme activity at 10 uM by Ambit kinase binding assay relative to control
[26] = target: Ribosomal protein S6 kinase alpha-6 (Homo sapiens) (UniProt Q9UK32); experiment: Inhibition of RPS6KA6 kinase domain 2 (unknown origin) assessed as residual enzyme activity at 10 uM by Ambit kinase binding assay relative to control
[27] = target: Myosin light chain kinase family member 4 (Homo sapiens) (UniProt Q86YV6); experiment: Inhibition of SgK085 (unknown origin) assessed as residual enzyme activity at 10 uM by Ambit kinase binding assay relative to control
Myosin light chain kinase family member 4 (Homo sapiens), sequence (Q86YV6 whole entry): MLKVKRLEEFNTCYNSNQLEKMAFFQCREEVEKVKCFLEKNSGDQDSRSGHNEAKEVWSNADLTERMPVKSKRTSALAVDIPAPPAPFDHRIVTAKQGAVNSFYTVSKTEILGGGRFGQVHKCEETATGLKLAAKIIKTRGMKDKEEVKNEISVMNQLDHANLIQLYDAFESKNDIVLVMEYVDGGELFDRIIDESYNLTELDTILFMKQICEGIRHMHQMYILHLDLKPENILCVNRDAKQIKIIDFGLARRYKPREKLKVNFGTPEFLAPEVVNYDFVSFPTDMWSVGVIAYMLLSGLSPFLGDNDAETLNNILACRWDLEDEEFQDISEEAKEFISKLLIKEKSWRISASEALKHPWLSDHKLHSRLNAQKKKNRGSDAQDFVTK

[28] = target: Tyrosine-protein kinase Tec (Homo sapiens) (UniProt P42680); experiment: Inhibition of TEC (unknown origin) assessed as residual enzyme activity at 10 uM by Ambit kinase binding assay relative to control
[29] = target: Serine/threonine-protein kinase 25 (Homo sapiens) (UniProt O00506); experiment: Inhibition of YSK1 (unknown origin) assessed as residual enzyme activity at 10 uM by Ambit kinase binding assay relative to control
Serine/threonine-protein kinase 25 (Homo sapiens), sequence (O00506 whole entry, looked up): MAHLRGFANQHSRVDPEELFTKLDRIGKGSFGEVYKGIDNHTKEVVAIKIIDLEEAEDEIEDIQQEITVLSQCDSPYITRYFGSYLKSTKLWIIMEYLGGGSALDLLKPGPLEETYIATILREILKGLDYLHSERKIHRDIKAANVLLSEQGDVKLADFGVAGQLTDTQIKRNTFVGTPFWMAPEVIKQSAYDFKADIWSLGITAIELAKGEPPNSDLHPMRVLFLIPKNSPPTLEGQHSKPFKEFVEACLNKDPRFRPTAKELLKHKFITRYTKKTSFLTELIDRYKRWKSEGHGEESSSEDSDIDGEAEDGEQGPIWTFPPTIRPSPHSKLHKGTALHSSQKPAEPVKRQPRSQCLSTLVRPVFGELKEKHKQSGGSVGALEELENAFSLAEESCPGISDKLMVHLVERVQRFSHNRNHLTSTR

COc1cc(N2CCC(O)CC2)ccc1Nc1cc(Nc2ccccc2S(=O)(=O)C(C)C)c2cc[nH]c2n1
Activity [1]: 8% | Activity [2]: Active | Activity [3]: 7.3% | Activity [4]: 16% | Activity [5]: 12% | Activity [6]: Dose-Dependent Effect | Activity [7]: 15% | Activity [8]: Dose-Dependent Effect | inhibition [9]: inactive | Activity [10]: Active | Activity [11]: Active | Activity [12]: Active | Activity [13]: Active | Activity [14]: inactive | Activity [15]: Active | Kd [16]: 29 nM | Kd [17]: 280 nM

O=C1c2ccccc2-c2n[nH]c3cccc1c23
Activity [18]: 2.6% | Activity [19]: 0.6% | Activity [20]: 10% | Activity [21]: 3.2% | Activity [22]: 0.1% | Activity [23]: 32% | Activity [24]: 28% | Activity [25]: 15% | Activity [26]: 3% | Activity [27]: 0.25% | Activity [28]: 28% | Activity [29]: 28%
